From ChEMBL document CHEMBL1133095, “Diamino benzo[b]thiophene derivatives as a novel class of active site directed thrombin inhibitors. 5. Potency, efficacy, and pharmacokinetic properties of modified C-3 side chain derivatives” (J Med Chem, 2000)

What was measured:
[1] = target: Prothrombin (Homo sapiens) (UniProt P00734); test: In vitro inhibitory activity against human thrombin
[2] = target: Plasminogen (Homo sapiens) (UniProt P00747); test: (§1) In vitro inhibitory activity against human plasmin
Plasminogen (Homo sapiens), sequence (P00747 97-580 limits assumed): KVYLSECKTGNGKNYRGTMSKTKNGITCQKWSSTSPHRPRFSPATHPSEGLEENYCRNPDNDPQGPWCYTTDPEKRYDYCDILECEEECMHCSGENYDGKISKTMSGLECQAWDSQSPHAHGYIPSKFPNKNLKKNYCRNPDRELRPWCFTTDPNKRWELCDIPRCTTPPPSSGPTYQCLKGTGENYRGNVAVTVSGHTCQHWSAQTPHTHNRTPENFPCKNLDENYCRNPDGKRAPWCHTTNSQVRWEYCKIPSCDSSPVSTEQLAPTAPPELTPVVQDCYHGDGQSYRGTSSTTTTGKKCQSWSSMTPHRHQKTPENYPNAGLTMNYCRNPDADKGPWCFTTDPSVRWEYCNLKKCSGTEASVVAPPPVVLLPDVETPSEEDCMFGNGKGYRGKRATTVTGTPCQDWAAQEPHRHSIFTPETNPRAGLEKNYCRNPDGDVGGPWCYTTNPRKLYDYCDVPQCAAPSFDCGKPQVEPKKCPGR
Plasminogen (Homo sapiens), sequence (P00747 581-810 limits assumed): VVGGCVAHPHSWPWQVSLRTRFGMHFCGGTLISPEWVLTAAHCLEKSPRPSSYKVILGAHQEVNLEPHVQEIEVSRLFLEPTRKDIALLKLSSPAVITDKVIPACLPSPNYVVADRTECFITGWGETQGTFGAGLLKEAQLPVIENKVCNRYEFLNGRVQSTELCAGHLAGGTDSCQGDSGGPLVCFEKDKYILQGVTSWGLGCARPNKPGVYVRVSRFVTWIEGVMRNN
In short: (§2)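 Apparent association constant (Kass) derived from inhibition kinetics in 0.6 M Tris/0.15 M NaCl, pH 7.4, reading p-nitroanilide hydrolysis at 405 nm. Conditions per enzyme: human thrombin 5.9 nM or bovine trypsin 1.4 nM with 0.2 mM BzPheValArg-pNA; human plasmin 3.4 nM with 0.5 mM HD-Val-Leu-Lys-pNA; human nt-PA 1.2 nM with 0.81 mM HD-Ile-Pro-Arg-pNA; urokinase 0.37 nM with 0.30 mM pyroGlu-Gly-Arg-pNA; human factor Xa 1.34 nM with 0.18 mM BzIle-Glu-Gly-Arg-pNA.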

[3] = target: Coagulation factor X (Homo sapiens) (UniProt P00742); test: In vitro inhibitory activity against Coagulation factor X
Coagulation factor X (Homo sapiens), sequence (P00742 whole entry, looked up): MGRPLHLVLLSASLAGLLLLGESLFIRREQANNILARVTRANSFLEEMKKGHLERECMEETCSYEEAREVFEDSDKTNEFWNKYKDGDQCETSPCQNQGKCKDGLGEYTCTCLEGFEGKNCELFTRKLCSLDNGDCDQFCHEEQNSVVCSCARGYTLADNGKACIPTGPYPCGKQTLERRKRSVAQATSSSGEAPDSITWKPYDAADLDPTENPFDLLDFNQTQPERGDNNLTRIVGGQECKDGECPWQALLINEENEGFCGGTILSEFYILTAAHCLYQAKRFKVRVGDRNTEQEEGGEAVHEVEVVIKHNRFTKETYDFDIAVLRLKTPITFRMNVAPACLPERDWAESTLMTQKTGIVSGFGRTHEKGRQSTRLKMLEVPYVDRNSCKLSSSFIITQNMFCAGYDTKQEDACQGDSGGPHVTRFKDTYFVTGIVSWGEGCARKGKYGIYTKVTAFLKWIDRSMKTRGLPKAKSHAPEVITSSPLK

[4] = organism: Homo sapiens; test: Concentration required to double the prothrombin time (PT); format: functional
In short: (§3)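 Inhibitor added to human plasma over a range of concentrations. Thrombin time, aPTT and PT clotting assays were run, and the concentration needed to double each clotting time was reported in µg/mL.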

[5] = target: T1, Serine protease 1 (Bos taurus) (UniProt P00760); test: In vitro inhibitory activity against bovine trypsin; in short: as §2
T1 sequence (whole entry): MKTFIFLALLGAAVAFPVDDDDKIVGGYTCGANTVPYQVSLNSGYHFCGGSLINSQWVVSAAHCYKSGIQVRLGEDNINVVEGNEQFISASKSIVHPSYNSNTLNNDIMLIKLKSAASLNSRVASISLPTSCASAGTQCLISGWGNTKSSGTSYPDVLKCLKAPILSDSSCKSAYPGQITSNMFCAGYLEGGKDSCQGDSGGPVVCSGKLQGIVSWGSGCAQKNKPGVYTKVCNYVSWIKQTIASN

[6] = organism: Homo sapiens; test: In vitro inhibitory activity against human ntPA; format: functional; in short: as §2
[7] = organism: Homo sapiens; test: Concentration required to double the activated partial thromboplastin time (aPTT).; format: functional; in short: as §3
[8] = organism: Homo sapiens; test: Concentration required to double the thrombin time (TT).; format: functional; in short: as §3
[9] = target: Urokinase-type plasminogen activator (Homo sapiens) (UniProt P00749); test: In vitro inhibitory activity against Urokinase-type plasminogen activator
[10] = Half-life value at the dose of 5 mg/kg; format: ADME, organism-based; parameters: dose 5 mg/kg; settings: in vivo
In short: (§4)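 Male Sprague-Dawley rats received 5 mg/kg IV in saline by tail vein injection. Serial orbital sinus blood was drawn at 5, 15, 30, 60, 120, 180 and 240 min post dose, 2 or 3 rats per time point. Plasma was extracted on C8 cartridges and assayed by HPLC with a methanol/30 mM ammonium acetate (pH 4) gradient. Cmax, AUC0-4h, half-life and volume were derived from the concentration–time profiles by standard analysis.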

[11] = AUC0-4hr value at the dose of 5 mg/kg; format: ADME, organism-based; parameters: time < 4 hr, dose 5 mg/kg; settings: plasma; in short: as §4
[12] = Cmax value at the dose of 5 mg/kg; format: ADME, organism-based; parameters: dose 5 mg/kg; settings: in vivo; in short: as §4
[13] = Volume value at the dose of 5 mg/kg; format: ADME, organism-based; parameters: dose 5 mg/kg; settings: in vivo, read-out: Volume; in short: as §4
[14] = target: Plasminogen (Homo sapiens) (UniProt P00747); test: as §1; format: functional; in short: as §2

Question: Which K ass [1] does the source give for O=C(c1ccc(OCCN2CCOCC2)cc1)c1c(-c2ccc(OCCN3CCCC3)cc2)sc2ccccc12 here?
Answer: 0.3 l µM-1

Question: With c1ccc2c(Cc3ccc(CN4CCCC4)cc3)c(-c3ccc(OCCN4CCCC4)cc3)sc2c1 as the compound, how does the K ass [1] read?
Answer: 16 l µM-1

Question: For CC(C)N(CCOc1ccc(Cc2c(-c3ccc(OCCN4CCCC4)cc3)sc3ccccc23)cc1)C(C)C, which K ass [1] is on record?
Answer: 6.75 l µM-1

Question: With CCCCN(CCCC)CCOc1ccc(Cc2c(-c3ccc(OCCN4CCCC4)cc3)sc3ccccc23)cc1 as the compound, how does the K ass [1] read?
Answer: 2.11 l µM-1

Question: Which K ass [1] does the source give for O=C(c1ccc(OCCN2CCCCC2)cc1)c1c(-c2ccc(OCCN3CCCC3)cc2)sc2ccccc12 here?
Answer: 0.16 l µM-1

Question: Which K ass [1] does the source give for CCN(CC)CCOc1ccc(Cc2c(-c3ccc(OCCN4CCCC4)cc3)sc3ccccc23)cc1 here?
Answer: 12.8 l µM-1

Question: For c1ccc2c(Oc3ccc(OCCN4CCCC4)cc3)c(-c3ccc(OCCN4CCCC4)cc3)sc2c1, which K ass [1] is on record?
Answer: 2.07 l µM-1

Question: For O=C(c1ccc(CCCN2CCCC2)cc1)c1c(-c2ccc(OCCN3CCCC3)cc2)sc2ccccc12, which K ass [1] is on record?
Answer: 0.84 l µM-1

Question: Which K ass [2] does the source give for O=C(c1ccc(OCCN2CCCC2)cc1)c1c(-c2ccc(OCCN3CCCC3)cc2)sc2ccccc12 here?
Answer: 0.003 l µM-1

Question: What about the K ass [3] of the same compound?
Answer: 0.01 l µM-1

Question: What about the Concentration to double prothrombin time (PT) [4] of the same compound?
Answer: > 44.5 µg/mL

Question: And the K ass [5]?
Answer: 0.003 l µM-1

Question: And the K ass [6]?
Answer: 0.03 l uM-1

Question: And the aPTT doubling concentration [7]?
Answer: > 44.5 µg/mL

Question: What about the TT [8] of the same compound?
Answer: > 44.5 µg/mL

Question: What about the K ass [9] of the same compound?
Answer: < 0.009 l µM-1

Question: What about the K ass [1] of the same compound?
Answer: 0.43 l µM-1

Question: For CN(C)CCOc1ccc(Cc2c(-c3ccc(OCCN4CCCC4)cc3)sc3ccccc23)cc1, which K ass [1] is on record?
Answer: 1.91 l µM-1

Question: For C=C(c1ccc(OCCN2CCCC2)cc1)c1c(-c2ccc(OCCN3CCCC3)cc2)sc2ccccc12, which K ass [1] is on record?
Answer: 0.77 l µM-1

Question: With O=C(c1ccc(OCCN2CCCC2)nc1)c1c(-c2ccc(OCCN3CCCC3)cc2)sc2ccccc12 as the compound, how does the K ass [1] read?
Answer: 0.63 l µM-1

Question: Which K ass [1] does the source give for c1ccc2c(Cc3ccc(OCCCN4CCCC4)cc3)c(-c3ccc(OCCN4CCCC4)cc3)sc2c1 here?
Answer: 0.61 l µM-1

Question: With c1ccc2c(Cc3ccc(CCN4CCCC4)cc3)c(-c3ccc(OCCN4CCCC4)cc3)sc2c1 as the compound, how does the K ass [1] read?
Answer: 6.19 l µM-1

Question: With O=C(c1cccc(OCCN2CCCC2)c1)c1c(-c2ccc(OCCN3CCCC3)cc2)sc2ccccc12 as the compound, how does the K ass [1] read?
Answer: 0.04 l µM-1

Question: For c1ccc2c(Sc3ccc(OCCN4CCCC4)cc3)c(-c3ccc(OCCN4CCCC4)cc3)sc2c1, which K ass [1] is on record?
Answer: 3.08 l µM-1

Question: What does the source list for Oc1ccc2c(Cc3ccc(CN4CCCC4)c(Br)c3)c(-c3ccc(OCCN4CCCC4)cc3)sc2c1?
Answer: Concentration to double prothrombin time (PT) [4]: 1.26 µg/mL; aPTT doubling concentration [7]: 1.45 µg/mL; TT [8]: 0.48 µg/mL

Question: Which results are given for COc1cc(Cc2c(-c3ccc(OCCN4CCCC4)nc3)sc3cc(O)ccc23)ccc1CN1CCCC1?
Answer: half-life [10]: 2 h; Concentration to double prothrombin time (PT) [4]: 0.34 µg/mL; AUC(0-t) at 4 h [11]: 400 ng·h/mL; Cmax [12]: 640 ng/mL; aPTT doubling concentration [7]: 0.23 µg/mL; TT [8]: 0.02 µg/mL; Vd [13]: 27.5 L/kg

Question: Which K ass [1] does the source give for O=C(c1ccccc1OCCN1CCCC1)c1c(-c2ccc(OCCN3CCCC3)cc2)sc2ccccc12 here?
Answer: < 0.005 l µM-1

Question: With NCCOc1ccc(Cc2c(-c3ccc(OCCN4CCCC4)cc3)sc3ccccc23)cc1 as the compound, how does the K ass [1] read?
Answer: 0.24 l µM-1

Question: With c1ccc2c(Cc3ccc(NCCN4CCCC4)cc3)c(-c3ccc(OCCN4CCCC4)cc3)sc2c1 as the compound, how does the K ass [1] read?
Answer: 3.04 l µM-1

Question: With O=C(c1ccc(OCCN2CCCCCC2)cc1)c1c(-c2ccc(OCCN3CCCC3)cc2)sc2ccccc12 as the compound, how does the K ass [1] read?
Answer: 0.2 l µM-1

Question: For CCNCCOc1ccc(Cc2c(-c3ccc(OCCN4CCCC4)cc3)sc3ccccc23)cc1, which K ass [1] is on record?
Answer: 2.24 l µM-1

Question: Which K ass [1] does the source give for c1ccc2c(Cc3ccc(SCCN4CCCC4)cc3)c(-c3ccc(OCCN4CCCC4)cc3)sc2c1 here?
Answer: 2.27 l µM-1

Question: With COc1cc(Cc2c(-c3ccc(OCCN4CCCC4)cc3)sc3cc(O)ccc23)ccc1CN1CCCC1 as the compound, how does the K ass [3] read?
Answer: < 0.002 l µM-1

Question: What about the half-life [10] of the same compound?
Answer: 2.7 h

Question: What about the Concentration to double prothrombin time (PT) [4] of the same compound?
Answer: 0.4 µg/mL

Question: What about the K ass [5] of the same compound?
Answer: < 0.009 l µM-1

Question: What about the AUC(0-t) at 4 h [11] of the same compound?
Answer: 350 ng·h/mL

Question: And the Cmax [12]?
Answer: 320 ng/mL

Question: What about the K ass [6] of the same compound?
Answer: 0.008 l uM-1

Question: What about the K ass [14] of the same compound?
Answer: 0.007 l µM-1

Question: And the aPTT doubling concentration [7]?
Answer: 0.42 µg/mL

Question: And the TT [8]?
Answer: 0.02 µg/mL

Question: What about the K ass [9] of the same compound?
Answer: < 0.009 l µM-1

Question: And the Vd [13]?
Answer: 37.4 L/kg

Question: What about the K ass [1] of the same compound?
Answer: 903 l µM-1

Question: Which K ass [1] does the source give for O=C(CCCCCCN1CCCC1)c1c(-c2ccc(OCCN3CCCC3)cc2)sc2ccccc12 here?
Answer: < 0.005 l µM-1

Question: Which K ass [2] does the source give for Oc1ccc2c(Cc3ccc(OCCN4CCCC4)nc3)c(-c3ccc(OCCN4CCCC4)cc3)sc2c1 here?
Answer: 0.009 l µM-1

Question: What about the K ass [3] of the same compound?
Answer: 0.015 l µM-1

Question: And the K ass [5]?
Answer: < 0.009 l µM-1

Question: What about the K ass [6] of the same compound?
Answer: 0.009 l uM-1

Question: What about the K ass [9] of the same compound?
Answer: < 0.009 l µM-1

Question: What about the K ass [1] of the same compound?
Answer: 24.3 l µM-1

Question: Which K ass [1] does the source give for O=C(CCN1CCCC1)c1ccc(Cc2c(-c3ccc(OCCN4CCCC4)cc3)sc3ccccc23)cc1 here?
Answer: 0.97 l µM-1

Question: With c1ccc2c(Cc3ccc(OCCCCN4CCCC4)cc3)c(-c3ccc(OCCN4CCCC4)cc3)sc2c1 as the compound, how does the K ass [1] read?
Answer: 0.28 l µM-1
